Results from PMC3889329 (Diabetes Therapy, 2013).

Columns and labels:
[1] = tested on: patients with type 2 diabetes mellitus; experiment: Weighted mean daily glucose; type: in vivo, human; settings: for Mean MDG, mean (least squares) change from baseline to day 8: baseline day −2
Summary of the method: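 Eight-point weighted mean daily glucose was calculated as the 24 h glucose AUEC0–24 divided by 24 h. It was measured under standardized meals without OGTT on day −2 (baseline) and day 8, after multiple once-daily oral doses. Change from baseline is given as least squares means. Analysis used the treated set.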

[2] = tested on: patients with type 2 diabetes mellitus; experiment: Safety and tolerability; type: in vivo, human; settings: for Diarrhea / Headache / Hypoglycemia / Patients with any AE / Pruritus: N = 9
Summary of the method: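 This was a double-blind, multiple rising dose trial with patients randomized 3:1 to active or placebo per dose group. Oral dosing was once daily: a single dose on day 1, then days 3–9. Adverse events were recorded, and relatedness was investigator-defined. Hypoglycemia was defined as blood glucose <3.5 mmol/L. An end-of-study examination was done on days 15–21. Analysis was descriptive, randomized set (n = 48).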

SGLT1 = settings: in vitro; cited from earlier work
healthy volunteers = settings: single oral doses; cited from earlier work
[3] = tested on: patients with type 2 diabetes mellitus; experiment: Oral glucose tolerance test, glucose AUEC1-5; type: in vivo, human; settings: for Glucose AUEC1–5, change from baseline to day 9: baseline day −1
Summary of the method: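 For the OGTT, 75 g glucose solution was given after an overnight fast on days −1, 1 and 9, with the test compound or placebo given orally once daily. Glucose AUEC was calculated over 1–5 h after OGTT. Change is from baseline on day −1. Patients were randomized 3:1 to active or placebo per dose group. Analysis was descriptive.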

[4] = Pharmacokinetics in plasma and urine; type: in vivo, human
Summary of the method: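 Plasma was sampled pre-dose on days −2, −1, 1, 2, 3 and 5–9, up to 48 h after the day 1 single dose and up to 72 h after the day 9 dose. Urine was collected on days 1 and 9. Analysis was by HPLC–MS/MS (LLOQ 1.11 nmol/L plasma, 4.44 nmol/L urine). AUC used linear-up/log-down trapezoids. Steady state was assessed from day 5–9 troughs with a log-scale repeated-measures model. n = 36.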

SMILES: OC[C@H]1O[C@@H](c2ccc(Cl)c(Cc3ccc(O[C@H]4CCOC4)cc3)c2)[C@H](O)[C@@H](O)[C@@H]1O [Empagliflozin]
- Mean MDG (SD), Day 8 ([1]; 2.5 mg qd, without OGTT): 134 (42.7) mg/dL
- Mean MDG change from baseline to day 8, difference to placebo ([1]; 2.5 mg qd, without OGTT): −15.5, p < 0.05 mg/dL
- Mean MDG, mean (least squares) change from baseline to day 8 ([1]; 2.5 mg qd, without OGTT): -29.0 mg/dL
- Mean MDG (SD), Day 8 ([1]; 10 mg qd, n = 8, without OGTT): 124 (18.9) mg/dL
- Mean MDG change from baseline to day 8, difference to placebo ([1]; 10 mg qd, without OGTT): −23.5, p < 0.01 mg/dL
- Mean MDG, mean (least squares) change from baseline to day 8 ([1]; 10 mg qd, without OGTT): -37.0 mg/dL
- Mean MDG (SD), Day 8 ([1]; 25 mg qd, without OGTT): 133 (36.2) mg/dL
- Mean MDG change from baseline to day 8, difference to placebo ([1]; 25 mg qd, without OGTT): −15.0, p = 0.052 mg/dL
- Mean MDG, mean (least squares) change from baseline to day 8 ([1]; 25 mg qd, without OGTT): -28.5 mg/dL
- Mean MDG (SD), Day 8 ([1]; 100 mg qd, without OGTT): 154 (17.9) mg/dL
- Mean MDG change from baseline to day 8, difference to placebo ([1]; 100 mg qd, without OGTT): −10.6, p = 0.168 mg/dL
- Mean MDG, mean (least squares) change from baseline to day 8 ([1]; 100 mg qd, without OGTT): -24.1 mg/dL
- Diarrhea ([2]; 2.5 mg qd): 2 (22.2) n (%)
- Headache ([2]; 2.5 mg qd): 0 n (%)
- Hypoglycemia ([2]; 2.5 mg qd): 0 n (%)
- Patients with any AE ([2]; 2.5 mg qd): 6 (66.7) n (%)
- Pruritus ([2]; 2.5 mg qd): 1 (11.1) n (%)
- Diarrhea ([2]; 10 mg qd): 0 n (%)
- Headache ([2]; 10 mg qd): 1 (11.1) n (%)
- Hypoglycemia ([2]; 10 mg qd): 2 (22.2) n (%)
- Patients with any AE ([2]; 10 mg qd): 5 (55.6) n (%)
- Pruritus ([2]; 10 mg qd): 0 n (%)
- Diarrhea ([2]; 25 mg qd): 0 n (%)
- Headache ([2]; 25 mg qd): 2 (22.2) n (%)
- Hypoglycemia ([2]; 25 mg qd): 1 (11.1) n (%)
- Patients with any AE ([2]; 25 mg qd): 5 (55.6) n (%)
- Pruritus ([2]; 25 mg qd): 1 (11.1) n (%)
- Diarrhea ([2]; 100 mg qd): 0 n (%)
- Headache ([2]; 100 mg qd): 0 n (%)
- Hypoglycemia ([2]; 100 mg qd): 0 n (%)
- Patients with any AE ([2]; 100 mg qd): 3 (33.3) n (%)
- Pruritus ([2]; 100 mg qd): 0 n (%)
- Frequency of AEs ([2]; all patients receiving empagliflozin): 52.8%
- Patients with hypoglycemic events (blood glucose <3.5 mmol/L) ([2]; all within 5 h of OGTT administration, moderate intensity): Three
- Patients with AE leading to discontinuation of study treatment ([2]; cellulitis, moderate intensity, not believed related to study medication): 1 patient
- Tolerability ([2]; multiple once-daily oral doses 2.5–100 mg): well tolerated
- Fatalities or serious AEs ([2]; treatment period): no fatalities or serious AEs
- Urinary tract or genital tract infections ([2]; treatment period): No urinary tract or genital tract infections were reported
- Selectivity for SGLT2 over SGLT1 (SGLT1): > 2,500 fold
- Tolerability (healthy volunteers): well tolerated
- Mean (SD) glucose AUEC1–5, Day 9 ([3]; 2.5 mg qd, after OGTT): 713 (216) mg h/dL
- Glucose AUEC1–5, change from baseline to day 9 ([3]; 2.5 mg qd, after OGTT): 23.1%
- Glucose AUEC1–5, change from baseline to day 9 ([3]; 10 mg qd, after OGTT): 27.5%
- Mean (SD) glucose AUEC1–5, Day 9 ([3]; 10 mg qd, n = 8, after OGTT): 655 (144) mg h/dL
- Mean (SD) glucose AUEC1–5, Day 9 ([3]; 25 mg qd, after OGTT): 679 (109) mg h/dL
- Glucose AUEC1–5, change from baseline to day 9 ([3]; 25 mg qd, after OGTT): 23.0%
- Mean (SD) glucose AUEC1–5, Day 9 ([3]; 100 mg qd, after OGTT): 817 (126) mg h/dL
- Glucose AUEC1–5, change from baseline to day 9 ([3]; 100 mg qd, after OGTT): 22.9%
- Accumulation at steady state ([4]; 2.5–100 mg qd): up to 23%
- half-life ([4]; human, plasma, oral, Mean t 1/2 at steady state, day 9, range over 2.5–100 mg qd): 10.3 to 18.8 h
- Tmax ([4]; human, plasma, po): 1.5 to 3 h
- Steady state reached by ([4]; repeated once-daily dosing, trough concentrations days 5–8): ≤ 5 days
